Legend:
Escherichia coli = assay: Antibacterial activity against Escherichia coli after 18 hrs by broth microdilution method; type: functional
Method in brief: (§1)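 Broth microdilution per CLSI, using ATCC standard strains. Final compound concentrations ran from 0.125 to 256 μg/mL. Plates were incubated at 37 °C for 18 h. MIC was taken as the lowest concentration preventing visible bacterial growth. Levofloxacin served as the positive control.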

[1] = tested on: Human immunodeficiency virus 1; assay: Antiviral activity against VSV pseudotyped HIV1 infected in SupT1 cells after 48 hrs by luciferase reporter gene assay; type: functional, cell-based; conditions: Human immunodeficiency virus 1, SUP-T1, 48 h
Method in brief: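 VSV-G pseudotyped HIV-1 produced by cotransfecting 293T cells (2 × 10^5/mL) with 0.6 μg pNL-Luc-E and 0.4 μg pHIT/G. Supernatant harvested after 48 h, 0.45 μm filtered, and capsid quantified by p24 antigen-capture ELISA. SupT1 cells infected at MOI 1 with or without compound, 37 °C, 48 h. Inhibition read by firefly luciferase. Efavirenz positive control.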

Staphylococcus aureus = assay: Antibacterial activity against Staphylococcus aureus after 18 hrs by broth microdilution method; type: functional; method in brief: as §1

Structure (SMILES)	MIC (Escherichia coli) [µg/mL]	IC50 [1] [µM]	MIC (Staphylococcus aureus) [µg/mL]
CC(=O)[C@@]1(O)C(=O)N2C(C)(C)[C@@H]3Cc4cccc5c4[C@@]4(O[C@@]1(O)[C@@]2(O)[C@H]34)C(=O)N5	> 64	70.1	> 64
Cc1cc(=O)n2c(n1)-c1c(cc3cccc4c3c1C(=O)N4)C2(C)C	> 64	20.5	> 64
COC1=CC(=O)C[C@@H](C)[C@]12Oc1cc(OC)cc(OC)c1C2=O	> 64	89.7	> 64
COc1ccc2c3c1C(=O)CC(C)(C)N3C(=O)[C@]21C[C@]2([N+](=O)[O-])CN3CCC[C@H]3C[C@@H]2C1(C)C	> 64	57.7	> 64
COc1cc(OC)c2c(c1Cl)O[C@@]1(C(=O)C=C(NCCC(C)C)C[C@H]1C)C2=O	> 64	33.2	> 64
CN1C(=O)c2c3c(cc4cccc1c24)C(C)(C)NC3=O	> 64	12.6	> 64
COc1cc(O)c2c(=O)c3c(C)cc(O)cc3oc2c1	> 64	79.4	> 64
COC1=CC(=O)C[C@@H](C)[C@]12Oc1c(Cl)c(OC)cc(OC)c1C2=O [GRISEOFULVIN]	> 64	87.1	> 64
Cc1cc(=O)n2c(n1)-c1c(cc3cccc4c3c1C(=O)N4C)C2(C)C	> 64	77.9	> 64

Source: ChEMBL document CHEMBL4038266, “Griseofulvin Derivative and Indole Alkaloids from Penicillium griseofulvum CPCC 400528” (J Nat Prod, 2017)
